Source: PubChem BioAssay (Johns Hopkins Ion Channel Center)
Sampled rows, rich in hits. Any-hit rate of the full collection: about 3.5%.
MrgX1 ag = agonists of human MrgX1 receptor | Q96LB2 | MrgX1-HEK293 cells, Fluo-4 calcium fluorescence, agonist mode; stronger effect = higher value | B-score at 10 µM | 310,000 tested, 0.44% active | AID 588627;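 active = calcium response B-score plate-corrected fluorescence ratio at least 3 library SD, with starting fluorescence B-score inside 5 SD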
Target sequence (Q96LB2 whole entry, looked up): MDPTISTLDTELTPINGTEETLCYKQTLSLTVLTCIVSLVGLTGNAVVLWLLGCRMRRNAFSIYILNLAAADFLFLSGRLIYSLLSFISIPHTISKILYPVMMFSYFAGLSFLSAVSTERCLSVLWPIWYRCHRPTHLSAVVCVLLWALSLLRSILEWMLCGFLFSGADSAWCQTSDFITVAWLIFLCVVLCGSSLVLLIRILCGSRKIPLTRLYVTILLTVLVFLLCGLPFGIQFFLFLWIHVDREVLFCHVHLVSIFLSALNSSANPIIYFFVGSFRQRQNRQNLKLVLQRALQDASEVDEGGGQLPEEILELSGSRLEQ
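times = overnight plating, then 30 min 37 °C plus 30 min room-temperature dye loading | assay system = stable human MrgX1 HEK293 cell line | input = fifteen thousand cells per well | signal = kinetic calcium dye fluorescence, Fluo-4 NW | dosing = compound delivered in addition one of three | read-out = B-scored fluorescence response ratio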
RGS4 block = human RGS4 inhibition. P49798. HEK293 M3R/RGS4 inducible, Fluo-4 calcium flux; stronger effect = higher value; triggered by carbachol at its EC20. 310,000 tested, 0.45% active. B-score at 10 µM;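 active = B-score, a plate-corrected calcium signal, over three deviations above library mean, with baseline fluorescence within five deviations of library mean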;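 note: RGS4 expression induced by doxycycline in cells with stable M3 receptor; B-score is computed from the integrated fluorescence ratio over baseline after carbachol; higher B-score means a larger calcium signal and so more RGS4 inhibition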
Target sequence (P49798 whole entry, looked up): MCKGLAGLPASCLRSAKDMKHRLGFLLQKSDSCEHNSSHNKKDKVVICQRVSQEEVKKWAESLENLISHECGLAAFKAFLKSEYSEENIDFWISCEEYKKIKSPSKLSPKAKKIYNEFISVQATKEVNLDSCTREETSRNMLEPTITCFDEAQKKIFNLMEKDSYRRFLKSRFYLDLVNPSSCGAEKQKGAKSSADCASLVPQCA
MrgX1 PAM = human MrgX1 positive allosteric modulation, primary screen | Q96LB2 | MrgX1-HEK293, Fluo-4 calcium flux, FDSS; stronger effect = higher value | B-score at 10 µM | 310,000 tested, 0.63% active | AID 588675;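 active = plate-corrected calcium response at least 3 library SD above typical, normal starting fluorescence, not activating the receptor alone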;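 note: compound read alongside a low EC10 to EC30 dose of BAM8-22 agonist; peak minus trough fluorescence over baseline measured at the second addition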
RGS4 pot = potentiators or activators of RGS4. HEK293 M3R/inducible RGS4, carbachol calcium flux Fluo4; stronger effect = lower value. B-score at 10 µM. 310,000 tested, 0.92% active;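 active = B-score of the integrated calcium signal more than 4 SD below the library mean, with starting fluorescence not abnormally high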;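 note: negative B-score means reduced calcium response which marks RGS4 activation or potentiation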
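Reagent: ECmax carbachol challenge; Test system: M3R-expressing HEK293 line, RGS4 induced by doxycycline; Schedule: overnight RGS4 induction, 30 min dye load 37 °C, 20 min compound RT; Detection: calcium dye Fluo4 fluorescence; Read-out: Agonist-evoked peak-minus-minimum fluorescence over baseline, integrated ratio, B score.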
MrgX1 antagonist = antagonists of human MrgX1 receptor; Q96LB2; B-score at 10 µM; 310,000 tested, 1.3% active; MRGX1-HEK293 calcium flux, Fluo-4, BAM8-22 antagonism; stronger effect = lower value;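 active = calcium-response B-score plate-corrected more than 3 library SD below zero, starting fluorescence within 5 deviations, no agonist response on first addition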;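 note: peak minus trough fluorescence over baseline after final BAM8-22 challenge near maximal dose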
Of the large screens only hits and unclear results are named; the others gave an inactive call; ! = repeats disagree.

COc1ccc(N2CC(C(=O)N3CCC(c4nc5ccccc5[nH]4)CC3)CC2=O)cc1 (stereo not given)	none
Cc1ccc(-c2nnn(CC(=O)N3CCN(c4ccccc4)CC3)n2)o1	RGS4 pot -7.6
COC(CNC(=O)c1ccc(CS(=O)(=O)c2ccc(Br)cc2)o1)OC	none
C/[N+]([O-])=C\c1coc2ccccc2c1=O	none
CC(=O)NC(CC(=O)NCc1ccncc1)c1ccccc1 (stereo not given)	none
C=CC[n+]1c(-c2ccccc2)csc1NC(C)(C)C	MrgX1 antagonist -4.9
Cc1ccc(-c2nnc(SCC(=O)NC(=O)Nc3ccc(C)cc3C)n2N)cc1	none
O=C(CCC1CCCCC1)NCCN1C2=NC[C@H](Cc3ccccc3)N2C[C@H]1Cc1ccc(O)cc1	RGS4 pot -8
CC(=O)Nc1ccc(S(=O)(=O)NCCC(=O)OCc2csc(CC(=O)Nc3ccccc3C)n2)cc1	MrgX1 antagonist -4.5
CCN(CC)CCn1c(=S)[nH]c2cc(C(=O)N3CC=C(c4ccccc4)CC3)ccc2c1=O	MrgX1 PAM 8.5
Cn1cc([N+](=O)[O-])c(C(=O)NNC(=O)c2ccc([N+](=O)[O-])cc2)n1	MrgX1 antagonist -5.4
Cc1c(CCOC(=O)CC23CC4CC(CC(C4)C2)C3)sc[n+]1CC(=O)c1ccc(Br)cc1	RGS4 pot -7.5
Cc1cccc(NC(=O)COC(=O)c2cccc3c2C(=O)c2ccccc2C3=O)c1C	RGS4 pot -7.2
CN(C(=O)CCc1nnc(CCCCc2ccccc2)o1)C1CC(C)(C)NC(C)(C)C1	MrgX1 antagonist -5.76
COc1ccc(CCNC(=O)COc2ccc(C)nc2[N+](=O)[O-])cc1	none
CCc1ccc(C2C(C#N)=C(N)C(C#N)(C#N)C3=CCC(C(C)(C)C)CC32)cc1 (stereo not given)	MrgX1 antagonist -5.8
CC1CCCC(C)N1S(=O)(=O)c1ccc(Cl)cc1 (stereo not given)	none
CC[N+]1(C)[C@@H]2CC[C@H]1CC(OC(=O)[C@H]1CCC(C(=O)OC3C[C@H]4CC[C@@H](C3)[N+]4(C)CC)(c3ccccc3)c3ccccc31)C2 (stereo not given in full)	none (no result: RGS4 block, RGS4 pot)
Cc1cc(C)c2nc(C)cc(N/N=C/c3ccc(O)cc3)c2c1	RGS4 pot -7.4
Cc1ccc(C)c(N(C)C(=O)c2ccc3c(=O)n4c(nc3c2)CCCCC4)c1	none
N/C(Cc1ccc(Cl)cc1Cl)=N\OC(=O)c1cccs1	MrgX1 antagonist -7.94
Cc1ccc(-n2nc3c(=O)n(CC(=O)NCCCc4ccccc4)nc(C)c3c2C)cc1	none
O=C(Nc1cccc(Cl)c1)C1C2C=CC3(O2)C1C(=O)N(CCCN1CCCCC1)C3C(=O)NC1CCCCC1 (stereo not given)	none
O=S(=O)(/C(=C/c1ccc(C(F)(F)F)cc1)c1nc2ccccc2[nH]1)c1ccccc1	RGS4 block 22
COc1cccc(CNc2cccc3cccnc23)c1O	MrgX1 PAM 15.1
NNC(=O)C1=NOC(CNc2ncc(C(F)(F)F)cc2Cl)C1 (stereo not given)	none
C/C(=N/NC(=O)c1ccncc1)C1=C(O)CC(C)(C)CC1=O	MrgX1 antagonist -4.7
CCOc1cc(CNC2CCCC2)c(Cl)cc1OCC(=O)Nc1ccccc1	RGS4 pot -7.2
CC(C)CCOc1ccc(C(=O)N2CCN(c3ncccn3)CC2)cc1	none
CCC(C)N(C(=O)COc1ccccc1C(=O)NCc1ccccc1)C1CCS(=O)(=O)C1 (stereo not given)	MrgX1 antagonist -6.2
Cc1noc(C)c1COc1ccc(C(=O)Nc2cccnc2)cc1	RGS4 pot -7.44 (no result: MrgX1 ag, MrgX1 PAM, MrgX1 antagonist)
COc1ccc(/C=C/C(=O)OCC(=O)c2ccc3c(c2)NC(=O)CO3)c(OC)c1	none
Cc1ccc(S(=O)(=O)CCC(=O)OCC(=O)c2cc(C)ccc2C)cc1	none
CCN1CCN(C(=O)c2cccc(OC3CCN(S(C)(=O)=O)CC3)c2)[C@@H](C)C1=O	none
O=C(c1ccc(-n2cccn2)cc1)N1CCc2ccccc2C1	none
CCOC(=O)C1=C(O)c2ccccc2C(=O)/C1=C\c1ccc(CC)cc1	MrgX1 antagonist -6
O=C(N/N=C/c1c(O)n(-c2ccc(Cl)cn2)c(=O)c2ccccc12)c1ccncc1	RGS4 pot -9.6
NNC(=O)c1nc(Cl)c(Cl)c(N)c1Cl	none
COC(=O)C1=NN(C(=O)c2ccc(Cl)cc2)C(O)(c2ccccc2)C1 (stereo not given)	MrgX1 ag 39
CCOc1ncccc1C(=O)OCC(=O)Nc1cccc(S(N)(=O)=O)c1	none
Cc1cc2oc(=O)cc(CN3CCOCC3)c2c(C)c1Cl	none
O=[N+]([O-])CC(c1ccc(F)cc1)c1c[nH]c2ccccc12 (stereo not given)	MrgX1 PAM 6.5
CS(=O)(=O)N1CC2CCCN2c2ccc(C(F)(F)F)cc21 (stereo not given)	none
Cc1ccc(S(=O)(=O)Nc2cccc(C(=O)NCc3ccccn3)c2)cc1F	none
CCCCCOc1ccc(NC(=O)C(=O)NCC2CCCN2CC)cc1 (stereo not given)	MrgX1 antagonist -7
Cc1ccc(C)c(S(=O)(=O)N2CCN(C(=O)c3cc(S(=O)(=O)NCc4ccccc4)ccc3C)CC2)c1	none
Cc1nc(C(=O)Nc2cc(Cl)ccc2Cl)nn1-c1cc(OC(C)C)c(Cl)cc1Cl	MrgX1 antagonist -5.1
CN1C2CC(OC(=O)C(CO)c3ccccc3)CC1C1OC12 (stereo not given)	RGS4 pot -7.94!
Cc1cc(C)n2nc(C(=O)OCC(=O)c3c[nH]c4ccccc34)nc2n1	MrgX1 antagonist -5.5
c1ccc(CCN2CCN=C2Nc2ccccc2)cc1	none
CCOC(=O)[C@H]1[C@H]2COc3cc(OC)ccc3[C@@H]2N2C(=O)c3cc(F)ccc3NC(=O)[C@@]12C	none (no result: RGS4 block, RGS4 pot)
CN(Cc1ccc(F)cc1)C(=O)C(Cc1ccccc1)NC(=O)c1ccccc1 (stereo not given)	none
COc1ccc(S(=O)(=O)N2CCN(C(=O)NCc3ccc(C)cc3)CC2)cc1	none
Cc1nn(C)c(C)c1CN(Cc1nc(-c2cc(F)ccc2F)oc1C)C1CC1	none
CCOc1ccc(NC(=O)CN(C)C(=O)c2ccc3nc(CC)c(CC)nc3c2)cc1OCC	MrgX1 PAM 7.5
Cc1cccc(NC(=O)N2C3CCCC2CC(NC(=O)C(C)(C)C)C3)c1 (stereo not given)	none
CCn1c(C)c(C(C)=O)c(N2CCN(C(c3ccccc3)c3ccccc3)CC2)nc1=S	RGS4 pot -7.38
COCCCn1c(SCC(=O)NC2CCCCC2)nnc1-c1ccco1	none
COc1ccc(N=Cc2c(OC)ccc3ccccc23)cc1	none
COc1ccccc1/C=N/NC(=O)NC12CC3CC(CC(C3)C1)C2	none
CCCC1=NN2C(=N)/C(=C\c3cc(C)n(-c4cc(C)cc(C)c4)c3C)C(=O)N=C2S1	RGS4 pot -8.6
Cc1ccc(S(=O)(=O)Nc2ccccc2F)cc1C(=O)NCCCN1CCCC1=O	none
COc1ccc(NC(=O)N/C=C/c2ccccc2)cc1	none
O=C(CCNC(=O)c1ccccc1)NCC1CCCCC1	none
O=C(Nc1ccc(CN2CCCCC2)cc1)c1c(F)c(F)c(F)c(F)c1F	RGS4 pot -7.3
